Tests used:
Rattus norvegicus [1] = experiment: Effect of compound on relative liver weight in 7th group of normal chow-fed male rats after a dose of 100 mg/kg/day; assay type: functional
In short: (§1)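 Chow-fed male Sprague–Dawley CD rats, 60–80 g, dosed by oral gavage once daily for 4 days in 1.3% Tween 80/0.25% CMC. Fasted overnight and sacrificed 24 h after the last dose. Liver weight expressed as % of body weight at termination. Six per group, mean ± SEM.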

Rattus norvegicus [2] = experiment: Effect of compound on serum apolipoprotein A1 concentration in chow-fed male rats at a dose of 10 mg/kg/day; assay type: functional, organism-based
In short: (§2)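 Separate dose-response study in male Sprague–Dawley CD rats, 60–80 g, on chow. Oral gavage once daily for 4 days in 1.3% Tween 80 / 0.25% CMC; fasted overnight, bled 24 h after last dose. Apo-A1 by ELISA with rabbit anti-rat primary, alkaline phosphatase-conjugated anti-rabbit IgG and p-nitrophenyl phosphate substrate. HDL-C by FPLC fractionation. Mean ± SEM, six per group.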

Rattus norvegicus [3] = experiment: Effect of compound on alanine aminotransferase (ALT) levels in 1st group of normal chow-fed male rats after a dose of 1 mg/kg/day; assay type: functional, organism-based
In short: (§3)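 Male Sprague–Dawley CD rats (60–80 g) on standard chow under a reversed 12 h light/dark cycle. Compound was suspended in 1.3% Tween 80/0.25% CMC and given as a single daily oral gavage dose for 4 days. Rats were fasted overnight and killed 24 h after the last dose. Serum ALT, AST, ALKP and LDH were read on a clinical analyzer. Weight gain was start versus end weight. Mean ± SEM, n = 6.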

[4] = Effect on serum lipids in 3rd group of normal chow-fed male rats after a dose of 5 mg/kg/day was evaluated as ratio of total plasma cholesterol levels to high-density lipoprotein cholesterol levels; assay type: functional
In short: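 Male Sprague–Dawley CD rats, 60–80 g, chow-fed, dosed by oral gavage daily for 4 days in 1.3% Tween 80/0.25% CMC. Fasted overnight, bled 24 h after the last dose. Serum total cholesterol by enzymatic reagent; HDL-C from cholesterol in FPLC fractions; TPC/HDL-C ratio calculated. Six per group, mean ± SEM.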

Rattus norvegicus [5] = experiment: Effect of compound on liver weight in 6th group of normal chow-fed male rats after a dose of 50 mg/kg/day; assay type: functional
In short: (§4)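 Male Sprague–Dawley CD rats, 60–80 g, on chow with a reverse 12 h light/dark cycle. Given one oral gavage dose daily for 4 days, suspended in 1.3% Tween 80/0.25% CMC. Fasted overnight and sacrificed 24 h after the last dose for blood and liver. Serum liver enzymes read on a clinical analyzer. Six per group, mean ± SEM.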

Cricetinae gen. sp. [6] = experiment: Effect of compound on high-density lipoprotein cholesterol levels in 1st group of cholesterol-fed male hamsters at 3 mg/kg/day after 14 days of treatment; assay type: functional, organism-based
Rattus norvegicus [7] = experiment: Effect of compound on serum apolipoprotein A1 concentration in chow-fed male rats at a dose of 100 mg/kg/day; assay type: functional, organism-based; in short: as §2
Rattus norvegicus [8] = experiment: Effect of compound on liver weight in 3rd group of normal chow-fed male rats after a dose of 5 mg/kg/day; assay type: functional; in short: as §4
Cricetinae gen. sp. [9] = experiment: Effect of compound on alanine aminotransferase (ALT) levels in 2nd group of cholesterol-fed male hamsters at 10 mg/kg/day after 14 days of treatment; details: Mesocricetus auratus
[10] = Effect on serum lipids in 1st group of cholesterol-fed male hamsters at 3 mg/kg/day after 14 days of treatment was evaluated as ratio of total cholesterol levels to high-density lipoprotein cholesterol levels; assay type: functional
In short: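 Male Syrian Golden hamsters on chow plus 0.25% cholesterol, 2 weeks before and during dosing. Oral gavage for 14 days in 2% Tween 80/saline. Fasted 4 h before sacrifice. Serum total cholesterol measured enzymatically; HDL-C from cholesterol in FPLC lipoprotein fractions; TC/HDL-C ratio calculated. Six per group, mean ± SEM.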

Rattus norvegicus [11] = experiment: Effect of compound on thyroxine levels in 5th group of normal chow-fed male rats after a dose of 20 mg/kg/day; assay type: functional, organism-based
In short: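 Male Sprague–Dawley CD rats, 60–80 g, on standard chow with reverse 12 h light/dark cycle. One oral gavage dose daily for 4 days, suspended in 1.3% Tween 80 and 0.25% CMC. Fasted overnight; sacrificed 24 h after the last dose. Serum TC on clinical analyzer, lipoproteins by FPLC with cholesterol per fraction, T4 on analyzer. Mean ± SEM, six rats per group.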

Rattus norvegicus [12] = experiment: Percent change in triglycerides in hypercholesterolemic rats at a dose of 100 mg/kg/day for 8 days; assay type: functional
Rattus norvegicus [13] = experiment: Effect of compound on alkaline phosphatase (ALKP) levels in 6th group of normal chow-fed male rats after a dose of 50 mg/kg/day; assay type: functional, organism-based; in short: as §3
Rattus norvegicus [14] = experiment: Effect of compound on total plasma cholesterol levels in 5th group of normal chow-fed male rats after a dose of 20 mg/kg/day; assay type: functional, organism-based
In short: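 Male Sprague–Dawley CD rats (60–80 g) on Purina 5001 chow with a reverse 12 h light/dark cycle. Dosed once daily by oral gavage for 4 days, suspended in 1.3% Tween 80 / 0.25% CMC. Fasted overnight and bled 24 h after the last dose. Serum TC and glycerol-blanked TG measured enzymatically; VLDL-C by FPLC fractionation with cholesterol assay. n=6, mean ± SEM.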

Rattus norvegicus [15] = experiment: Effect of compound on alkaline phosphatase (ALKP) levels in 4th group of normal chow-fed male rats after a dose of 10 mg/kg/day; assay type: functional, organism-based; in short: as §3
Cricetinae gen. sp. [16] = experiment: Effect of compound on low-density lipoprotein cholesterol levels in 3rd group of cholesterol-fed male hamsters at 30 mg/kg/day after 14 days of treatment; details: Mesocricetus auratus
Rattus norvegicus [17] = experiment: Effect of compound on liver weight in 1st group of normal chow-fed male rats after a dose of 1 mg/kg/day; assay type: functional; in short: as §4
Rattus norvegicus [18] = experiment: Effect of compound on alanine aminotransferase (ALT) levels in 2nd group of normal chow-fed male rats after a dose of 2 mg/kg/day; assay type: functional, organism-based; in short: as §3
Rattus norvegicus [19] = experiment: Effect of compound on relative liver weight in 4th group of normal chow-fed male rats after a dose of 10 mg/kg/day; assay type: functional; in short: as §1
Cricetinae gen. sp. [20] = experiment: Effect of compound on alkaline phosphatase (ALKP) levels in 3rd group of cholesterol-fed male hamsters at 30 mg/kg/day after 14 days of treatment; details: Mesocricetus auratus
Rattus norvegicus [21] = experiment: Percent change in very low-density lipoprotein cholesterol following oral administration of compound in normal chow-fed rats at 100 mg/kg/day for 4 days; assay type: functional
In short: (§5)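 Chow-fed male Sprague–Dawley CD rats, 60–80 g, gavaged 100 mg/kg/day for 4 days in 1.3% Tween 80/0.25% CMC. Fasted overnight, bled 24 h after the last dose. Total cholesterol and glycerol-blanked triglycerides read enzymatically; lipoproteins by FPLC with cholesterol per fraction. % change versus control; six per group, p < 0.05.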

Rattus norvegicus [22] = experiment: Effect of compound on lactic dehydrogenase (LDH) levels in 5th group of normal chow-fed male rats after a dose of 20 mg/kg/day; assay type: functional, organism-based; in short: as §4
Rattus norvegicus [23] = experiment: Effect of compound on high-density lipoprotein cholesterol levels in 2nd group of normal chow-fed male rats after a dose of 2 mg/kg/day; assay type: functional, organism-based
Rattus norvegicus [24] = experiment: Percent change in low-density lipoprotein cholesterol following oral administration of compound in normal chow-fed rats at 100 mg/kg/day for 4 days; assay type: functional; in short: as §5

SMILES: CCN1CC(=O)N(c2cc(Cl)ccc2C)C1=S
- Relative liver weight (Rattus norvegicus [1]): 4.5%
- Serum level (Rattus norvegicus [2]): 79.2 mg/dL
- Level (Rattus norvegicus [3]): 61 U l-1
- Ratio [4]: 1.39
- Liver weight (Rattus norvegicus [5]): 7.3 g
- Serum level (Cricetinae gen. sp. [6]): 136 mg/dL
- Serum level (Rattus norvegicus [7]): 96.4 mg/dL
- Liver weight (Rattus norvegicus [8]): 7.2 g
- Level (Cricetinae gen. sp. [9]): 134 U l-1
- Ratio [10]: 3.14
- Serum level (Rattus norvegicus [11]): 4.05 µg/dL
- Change (Rattus norvegicus [12]): -19%
- Level (Rattus norvegicus [13]): 330 U l-1
- Serum level (Rattus norvegicus [14]): 84 mg/dL
- Level (Rattus norvegicus [15]): 327 U l-1
- Serum level (Cricetinae gen. sp. [16]): 125 mg/dL
- Liver weight (Rattus norvegicus [17]): 8.4 g
- Level (Rattus norvegicus [18]): 59 U l-1
- Relative liver weight (Rattus norvegicus [19]): 4.3%
- Level (Cricetinae gen. sp. [20]): 136 U l-1
- Change (Rattus norvegicus [21]): -17.2%
- Level (Rattus norvegicus [22]): 1140 U l-1
- Serum level (Rattus norvegicus [23]): 41 mg/dL
- Change (Rattus norvegicus [24]): 9.6%

— ChEMBL document CHEMBL1148398, “Design, synthesis, and biological evaluation of thio-containing compounds with serum HDL-cholesterol-elevating properties” (2004)
